The text below walks through data of ChEMBL document CHEMBL3351463, “Methyl effect in azumamides provides insight into histone deacetylase inhibition by macrocycles” (J Med Chem, 2014).

One assay concerns EB-3. Kind of assay: Cytotoxic activity against human EB3 cells assessed as growth inhibition up to 25 uM after 3 days by MTT assay. The class given is functional, cell-based. Summed up:
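EB-3 (EBV-infected human Burkitt's lymphoma) cells seeded at 2 × 10^4 per well in RPMI-1640 with 10% FCS and 1% penicillin/streptomycin, cultured overnight at 37 °C, 5% CO2, then given compound or DMSO vehicle. 2-fold dilution series from DMSO stocks; 3 days exposure. MTT added for 4 h, formazan dissolved in acidic 2-propanol, A570 minus 630 nm. Three experiments in duplicate.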
Background: Tetrazolium assays rely on reduction of a dye to a coloured formazan, in cell work by metabolically active cells.

In the next assay the target is Histone deacetylase 2 (Homo sapiens, UniProt Q92769). Kind of assay: Inhibition of human recombinant HDAC2 using [Ac-Leu-Gly-Lys(Ac)-AMC substrate incubated for 15 to 30 mins.
Sequence of Histone deacetylase 2 (Q92769 whole entry): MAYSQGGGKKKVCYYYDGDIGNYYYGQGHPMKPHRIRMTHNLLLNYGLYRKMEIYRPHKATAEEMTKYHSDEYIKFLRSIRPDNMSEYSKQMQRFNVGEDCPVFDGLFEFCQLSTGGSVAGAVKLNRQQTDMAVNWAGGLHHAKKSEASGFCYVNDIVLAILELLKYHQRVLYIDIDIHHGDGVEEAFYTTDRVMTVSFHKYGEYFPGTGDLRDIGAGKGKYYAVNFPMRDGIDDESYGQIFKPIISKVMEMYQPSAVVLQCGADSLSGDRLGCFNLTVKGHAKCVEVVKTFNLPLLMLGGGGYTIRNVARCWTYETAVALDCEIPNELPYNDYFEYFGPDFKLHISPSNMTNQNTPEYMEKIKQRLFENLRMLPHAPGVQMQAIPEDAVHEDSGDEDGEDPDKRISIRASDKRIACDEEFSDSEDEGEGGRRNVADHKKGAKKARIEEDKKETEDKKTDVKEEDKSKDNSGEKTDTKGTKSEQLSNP
Assay [1] has as its target T1, Protein deacetylase HDAC6 (Homo sapiens) (UniProt Q9UBN7).
T1 sequence (whole entry): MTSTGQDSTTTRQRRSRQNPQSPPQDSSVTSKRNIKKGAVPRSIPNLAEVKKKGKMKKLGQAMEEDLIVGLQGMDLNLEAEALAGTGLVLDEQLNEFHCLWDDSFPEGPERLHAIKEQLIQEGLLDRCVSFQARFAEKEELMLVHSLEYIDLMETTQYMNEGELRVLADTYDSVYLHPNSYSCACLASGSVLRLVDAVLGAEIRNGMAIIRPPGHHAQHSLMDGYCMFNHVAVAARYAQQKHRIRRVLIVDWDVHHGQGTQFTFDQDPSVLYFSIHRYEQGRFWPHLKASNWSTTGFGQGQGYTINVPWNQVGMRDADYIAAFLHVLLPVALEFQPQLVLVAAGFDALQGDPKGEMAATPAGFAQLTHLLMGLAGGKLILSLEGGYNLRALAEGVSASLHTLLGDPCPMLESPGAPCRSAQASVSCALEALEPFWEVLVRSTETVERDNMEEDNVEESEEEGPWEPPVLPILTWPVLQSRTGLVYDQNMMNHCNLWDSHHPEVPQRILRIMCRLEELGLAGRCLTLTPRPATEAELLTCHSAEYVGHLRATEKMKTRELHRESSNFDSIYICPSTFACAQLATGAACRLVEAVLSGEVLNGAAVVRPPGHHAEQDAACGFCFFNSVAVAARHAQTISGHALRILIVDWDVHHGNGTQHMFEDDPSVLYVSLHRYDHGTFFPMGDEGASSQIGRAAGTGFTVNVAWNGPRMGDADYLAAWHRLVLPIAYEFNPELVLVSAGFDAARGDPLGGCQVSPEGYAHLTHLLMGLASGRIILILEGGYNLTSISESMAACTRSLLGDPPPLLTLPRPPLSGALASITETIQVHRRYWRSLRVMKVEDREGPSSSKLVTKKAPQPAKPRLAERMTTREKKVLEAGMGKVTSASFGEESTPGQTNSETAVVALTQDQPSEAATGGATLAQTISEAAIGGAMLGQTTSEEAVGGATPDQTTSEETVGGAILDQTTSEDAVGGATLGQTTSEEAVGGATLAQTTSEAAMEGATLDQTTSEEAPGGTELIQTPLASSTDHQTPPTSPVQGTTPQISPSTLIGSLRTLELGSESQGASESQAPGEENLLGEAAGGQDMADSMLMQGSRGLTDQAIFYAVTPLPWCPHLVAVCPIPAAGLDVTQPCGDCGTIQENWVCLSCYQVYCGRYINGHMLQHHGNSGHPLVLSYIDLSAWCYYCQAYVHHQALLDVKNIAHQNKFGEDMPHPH
Kind of assay: Inhibition of human recombinant HDAC6 at 20 uM using [Ac-Leu-Gly-Lys(Ac)-AMC substrate incubated for 15 to 30 mins. Summed up:
(§1)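 Recombinant human enzyme (HDAC6 2.4 ng/μL; HDAC8 0.2 ng/μL final) in pH 8.0 Tris buffer with BSA. Ac-Leu-Gly-Lys(Ac)-AMC substrate at 20 μM for HDAC6 and 200 μM for HDAC8. Incubated 30 min at 37 °C, then trypsin development 15–30 min at room temperature. Fluorescence read at ex 360/em 460 nm.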

Assay [2] addresses T2, Protein deacetylase HDAC6 (Homo sapiens, UniProt Q9UBN7).
T2 sequence (Q9UBN7 whole entry): T1 sequence (whole entry)
Kind of assay: Inhibition of human recombinant HDAC6 using [Ac-Leu-Gly-Lys(Ac)-AMC substrate incubated for 15 to 30 mins.

In another assay the target is T3, Histone deacetylase 8 (Homo sapiens, UniProt Q9BY41).
T3 sequence (Q9BY41 whole entry): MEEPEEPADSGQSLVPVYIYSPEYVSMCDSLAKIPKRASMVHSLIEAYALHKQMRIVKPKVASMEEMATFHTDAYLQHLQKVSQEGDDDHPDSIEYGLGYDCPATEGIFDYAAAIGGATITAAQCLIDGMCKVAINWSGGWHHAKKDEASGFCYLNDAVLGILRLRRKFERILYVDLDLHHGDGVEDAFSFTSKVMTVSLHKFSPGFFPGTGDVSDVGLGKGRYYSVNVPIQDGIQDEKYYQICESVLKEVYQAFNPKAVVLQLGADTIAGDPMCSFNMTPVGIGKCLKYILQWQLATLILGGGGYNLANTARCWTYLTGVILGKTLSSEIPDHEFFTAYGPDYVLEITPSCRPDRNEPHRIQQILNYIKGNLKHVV
The assay can be described thus: Inhibition of human recombinant HDAC8 using [Ac-Leu-Gly-Lys(Ac)-AMC substrate incubated for 15 to 30 mins.

Another assay has as its target Histone deacetylase 1 (Homo sapiens, UniProt Q13547). Kind of assay: Inhibition of human recombinant HDAC1 using [Ac-Leu-Gly-Lys(Ac)-AMC substrate incubated for 15 to 30 mins.
Assay [3] has as its target T4, Histone deacetylase 8 (Homo sapiens) (UniProt Q9BY41).
T4 sequence (whole entry): T3 sequence (Q9BY41 whole entry)
The assay can be described thus: Inhibition of human recombinant HDAC8 at 20 uM using [Ac-Leu-Gly-Lys(Ac)-AMC substrate incubated for 15 to 30 mins. A digest of the protocol: as §1

The target of assay [4] is T5, Polyamine deacetylase HDAC10 (Homo sapiens, UniProt Q969S8).
T5 sequence (Q969S8 whole entry): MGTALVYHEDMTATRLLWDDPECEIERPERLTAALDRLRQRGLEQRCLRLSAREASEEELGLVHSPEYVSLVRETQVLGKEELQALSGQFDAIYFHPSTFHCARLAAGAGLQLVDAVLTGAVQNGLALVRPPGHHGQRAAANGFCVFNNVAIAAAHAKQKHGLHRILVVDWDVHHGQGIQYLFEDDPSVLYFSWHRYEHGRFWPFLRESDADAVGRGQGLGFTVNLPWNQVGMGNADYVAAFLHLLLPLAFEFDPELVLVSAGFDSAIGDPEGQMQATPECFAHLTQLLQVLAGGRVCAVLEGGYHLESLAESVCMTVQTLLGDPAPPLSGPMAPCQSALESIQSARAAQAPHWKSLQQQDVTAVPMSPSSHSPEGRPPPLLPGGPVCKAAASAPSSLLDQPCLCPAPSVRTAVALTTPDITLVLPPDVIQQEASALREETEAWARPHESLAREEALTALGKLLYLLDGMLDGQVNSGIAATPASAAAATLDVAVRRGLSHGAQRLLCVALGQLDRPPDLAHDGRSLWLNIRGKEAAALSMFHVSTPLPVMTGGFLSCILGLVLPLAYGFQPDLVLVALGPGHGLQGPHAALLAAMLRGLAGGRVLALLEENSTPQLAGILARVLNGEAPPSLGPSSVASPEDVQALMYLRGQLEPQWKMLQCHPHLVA
The assay can be described thus: Inhibition of human recombinant HDAC10 using Ac-Arg-His-Lys(Ac)-Lys(Ac)-AMC substrate incubated for 15 to 30 mins.

The target of another assay is Histone deacetylase 3 (Homo sapiens, UniProt O15379). The assay can be described thus: Inhibition of human recombinant HDAC3 using [Ac-Leu-Gly-Lys(Ac)-AMC substrate incubated for 15 to 30 mins.
Sequence of Histone deacetylase 3 (O15379 whole entry): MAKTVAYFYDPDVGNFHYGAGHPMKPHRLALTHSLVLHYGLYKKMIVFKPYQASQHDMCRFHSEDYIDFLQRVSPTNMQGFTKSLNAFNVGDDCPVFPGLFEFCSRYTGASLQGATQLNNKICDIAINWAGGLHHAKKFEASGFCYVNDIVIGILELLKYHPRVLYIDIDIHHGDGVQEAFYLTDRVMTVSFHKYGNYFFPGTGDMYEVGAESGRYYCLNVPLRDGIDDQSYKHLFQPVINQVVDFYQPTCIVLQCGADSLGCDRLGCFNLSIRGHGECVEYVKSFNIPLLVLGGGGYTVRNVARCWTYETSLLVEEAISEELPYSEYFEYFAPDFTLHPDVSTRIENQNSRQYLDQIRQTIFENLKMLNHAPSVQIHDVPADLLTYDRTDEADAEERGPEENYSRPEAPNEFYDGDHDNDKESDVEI
The next assay addresses T6, Histone deacetylase 11 (Homo sapiens, UniProt Q96DB2).
T6 sequence (Q96DB2 whole entry): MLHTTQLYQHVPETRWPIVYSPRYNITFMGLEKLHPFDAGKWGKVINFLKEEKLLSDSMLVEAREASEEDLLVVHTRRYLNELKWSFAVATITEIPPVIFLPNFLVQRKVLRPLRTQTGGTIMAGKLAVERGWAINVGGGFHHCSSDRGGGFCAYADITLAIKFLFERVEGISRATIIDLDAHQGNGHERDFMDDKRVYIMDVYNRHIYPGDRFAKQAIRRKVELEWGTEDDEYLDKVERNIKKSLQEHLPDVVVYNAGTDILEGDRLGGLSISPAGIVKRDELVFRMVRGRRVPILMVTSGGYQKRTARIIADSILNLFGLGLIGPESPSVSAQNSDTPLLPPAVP
The assay can be described thus: Inhibition of human recombinant HDAC11 using [Ac-Leu-Gly-Lys(Ac)-AMC substrate incubated for 15 to 30 mins.

Active and inactive are the calls of the source. The rule behind the calls is not given here.

Sequence of Histone deacetylase 1 (Q13547 whole entry): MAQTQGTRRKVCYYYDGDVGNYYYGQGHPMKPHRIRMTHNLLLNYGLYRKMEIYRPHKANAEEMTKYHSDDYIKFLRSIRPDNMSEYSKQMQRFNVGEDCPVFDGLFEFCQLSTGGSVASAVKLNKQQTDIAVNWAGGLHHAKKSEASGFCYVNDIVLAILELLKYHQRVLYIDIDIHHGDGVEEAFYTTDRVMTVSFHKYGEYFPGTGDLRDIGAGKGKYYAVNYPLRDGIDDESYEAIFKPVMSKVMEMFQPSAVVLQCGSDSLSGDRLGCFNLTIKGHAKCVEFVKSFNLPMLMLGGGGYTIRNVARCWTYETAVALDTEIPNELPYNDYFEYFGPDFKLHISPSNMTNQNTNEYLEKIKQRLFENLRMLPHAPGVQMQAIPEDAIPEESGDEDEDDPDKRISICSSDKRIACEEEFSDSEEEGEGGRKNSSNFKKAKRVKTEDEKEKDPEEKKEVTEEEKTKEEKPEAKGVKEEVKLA

As to `CC(C)[C@H]1NC(=O)[C@@H](C)[C@@H](C/C=C\CCC(=O)O)NC(=O)[C@@H](Cc2ccc(O)cc2)NC(=O)[C@@H](C)NC1=O`, in the assay with EB-3, the “growth inhibition (GI)” value was “inactive”.

Regarding `CC(C)[C@H]1NC(=O)C[C@@H](CCCCCC(=O)O)NC(=O)[C@@H](Cc2ccccc2)NC(=O)[C@@H](C)NC1=O`, the inhibition constant (Ki) is 800 nM at Histone deacetylase 2; “Not Active” in assay [2]; “Not Active” at Histone deacetylase 8; 900 nM at Histone deacetylase 1; 1000 nM in [4]; 700 nM at Histone deacetylase 3. Further, the Ki at Histone deacetylase 11 came to 2000 nM. Moreover, the inhibition in assay [1] and in assay [3] was less than 50% throughout.

For `CC(C)[C@H]1NC(=O)C[C@@H](C/C=C\CCC(=O)O)NC(=O)[C@@H](Cc2ccc(O)cc2)NC(=O)[C@@H](C)NC1=O`, the Ki at Histone deacetylase 2 is 300 nM; in assay [2] (read-out: Ki), 6000 nM; at Histone deacetylase 8, “Not Active”; on Histone deacetylase 1, 300 nM; in assay [4] it was 300 nM; on Histone deacetylase 3, 300 nM. Moreover, on Histone deacetylase 11, the Ki came out at 800 nM. For the same molecule, the “growth inhibition (GI)” value in the assay on EB-3 was “inactive”.

In the case of `CC(C)[C@H]1NC(=O)C[C@@H](CCCCCC(=O)O)NC(=O)[C@@H](Cc2ccc(O)cc2)NC(=O)[C@@H](C)NC1=O`, the Ki on Histone deacetylase 2 is 300 nM; in assay [2] (read-out: Ki) it was 3000 nM; on Histone deacetylase 8, “Not Active”; on Histone deacetylase 1, 1000 nM; in [4] it was 300 nM; at Histone deacetylase 3, 200 nM. On Histone deacetylase 11, the inhibition constant (Ki) was 1000 nM. Also, in the assay on EB-3, the “growth inhibition (GI)” value is “inactive”. In addition, the inhibition in assay [3] was less than 50%.

In the case of `CC(C)[C@H]1NC(=O)[C@@H](C)[C@@H](C/C=C\CCC(N)=O)NC(=O)[C@@H](Cc2ccc(O)cc2)NC(=O)[C@@H](C)NC1=O`, the “growth inhibition (GI)” value in the assay with EB-3 is “inactive”.

Consider `CC(C)[C@H]1NC(=O)C[C@@H](CCCCCC(=O)O)NC(=O)[C@@H](Cc2c[nH]c3ccccc23)NC(=O)[C@@H](C)NC1=O`, for which the Ki was found to be 300 nM at Histone deacetylase 2; 1900 nM in assay [2] (read-out: Ki); 4300 nM at Histone deacetylase 8 (read-out: Ki); 900 nM at Histone deacetylase 1; 170 nM in [4]; 500 nM on Histone deacetylase 3. Besides, the Ki on Histone deacetylase 11 turned out to be 300 nM.

Take `CC(C)[C@H]1NC(=O)C[C@@H](/C=C/CCCC(=O)O)NC(=O)[C@@H](Cc2ccc(O)cc2)NC(=O)[C@@H](C)NC1=O`: the Ki at Histone deacetylase 2 is 600 nM; in assay [2] (read-out: Ki), 2200 nM; on Histone deacetylase 8, “Not Active”; at Histone deacetylase 1, 700 nM; in [4], 700 nM; on Histone deacetylase 3, 500 nM. On Histone deacetylase 11, the Ki came out at 1300 nM. Also, the “growth inhibition (GI)” value in the assay on EB-3 was “inactive”. For the same molecule, in assay [3], the inhibition is less than 50%.

`CC(C)[C@H]1NC(=O)[C@@H](C)[C@@H](C/C=C\CCC(=O)O)NC(=O)[C@@H](Cc2ccccc2)NC(=O)[C@@H](C)NC1=O`: in the assay on EB-3, the “growth inhibition (GI)” value is “inactive”.

As to `CC(C)[C@H]1NC(=O)C[C@@H](/C=C/CCCC(=O)O)NC(=O)[C@@H](Cc2ccccc2)NC(=O)[C@@H](C)NC1=O`, the Ki at Histone deacetylase 2 was 1700 nM; in assay [2], “Not Active”; on Histone deacetylase 8 (read-out: Ki), 6000 nM; on Histone deacetylase 1, 1200 nM; in assay [4] it was 1600 nM; on Histone deacetylase 3, 1400 nM. Moreover, the Ki on Histone deacetylase 11 was 3200 nM. Besides, in assay [1], the inhibition is less than 50%.

For `CC(C)[C@H]1NC(=O)C[C@@H](/C=C/CCCC(=O)O)NC(=O)[C@@H](Cc2c[nH]c3ccccc23)NC(=O)[C@@H](C)NC1=O`, the Ki on Histone deacetylase 2 is 400 nM; in assay [2] (read-out: Ki) it was 3700 nM; at Histone deacetylase 8 (read-out: Ki) it was 3000 nM; on Histone deacetylase 1, 500 nM; in assay [4], 600 nM; at Histone deacetylase 3, 600 nM. The Ki on Histone deacetylase 11 amounted to 1100 nM.

Take `CC(C)[C@H]1NC(=O)C[C@@H](C/C=C\CCC(=O)O)NC(=O)[C@@H](Cc2c[nH]c3ccccc23)NC(=O)[C@@H](C)NC1=O`: the inhibition constant Ki was 300 nM at Histone deacetylase 2; “Not Active” in assay [2]; 4500 nM on Histone deacetylase 8 (read-out: Ki); 200 nM on Histone deacetylase 1; 230 nM in assay [4]; 500 nM on Histone deacetylase 3. The Ki at Histone deacetylase 11 amounted to 900 nM. For the same molecule, in the assay with EB-3, the “growth inhibition (GI)” value was “inactive”.

The Ki is the dissociation constant of the complex between target and ligand, obtained from inhibition or displacement. The term inhibition denotes the relative decrease from the control value, in per cent.
